In ChEMBL document CHEMBL2331120, “Evidence for the analgesic activity of resveratrol in acute models of nociception in mice” (2013):
The source made the active and inactive calls.

Assays:
[1] = tested on: Mus musculus; assay: Antinociceptive activity in Swiss mouse assessed as inhibition of glutamate-induced increase of c-Fos expression in brain cortex at 100 mg/kg, po by immunohistochemistry analysis; format: functional, organism-based; design: dose 100 mg/kg
In short: (§1)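 Swiss mice dosed 100 mg/kg po 30 min before ipl glutamate (10 μmol per paw). Spinal cord and brain excised 60 min later and formalin-fixed. Sections immunostained with rabbit anti-c-Fos (1:1000) overnight at room temperature, then biotinylated secondary, ABC and nickel-enhanced DAB. Positive area per field quantified. Four animals per group.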

[2] = tested on: Mus musculus; assay: Antinociceptive activity in Swiss mouse assessed as inhibition of capsaicin-induced spontaneous nociception at 150 ug/site, administered as intrathecally; format: functional
In short: (§2)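 Mice given intrathecal dose in 5 μL 10 min before intraplantar capsaicin (1.6 μg/paw, 20 μL). Time spent licking the paw recorded for 5 min. Saline-treated controls. Eight animals per group. Percent inhibition averaged across individual experiments.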

[3] = tested on: Mus musculus; assay: Antinociceptive activity in Swiss mouse assessed as inhibition of capsaicin-induced biting behavior at 300 ug/site, administered intrathecally; format: functional, organism-based
In short: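 Swiss mice, 30 to 35 g. Given 300 μg/site it, in 5 μL, co-injected with capsaicin (6.4 μg in 5 μL) into the subdural space at L5−L6. Biting is scored as single head movements directed at the flanks or hind limbs that contact the snout. Controls got saline. Eight animals per group.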

[4] = tested on: Mus musculus; assay: Antinociceptive activity in Swiss mouse assessed as inhibition of capsaicin-induced increase of COX2 expression in L3-L6 spinal segments and cerebral cortex at 100 mg/kg, po by immunohistochemistry analysis; format: functional, organism-based; design: dose 100 mg/kg
In short: (§3)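 Swiss mice, 30 to 35 g, dosed 100 mg/kg po 30 min before ipl capsaicin (1.6 μg in 20 μL per paw). Spinal cord and brain taken 60 min later and fixed in buffered formalin. Sections stained with rabbit anti-c-Fos or anti-COX-2 (1:1000) overnight at room temperature, then biotinylated secondary, ABC and nickel-enhanced DAB. Read-out is positive area per field. Four animals per group.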

[5] = tested on: Mus musculus; assay: Antinociceptive activity in Swiss mouse assessed as inhibition of glutamate-induced increase of c-Fos expression in L3-L6 spinal segments at 100 mg/kg, po by immunohistochemistry analysis; format: functional, organism-based; design: dose 100 mg/kg; in short: as §1
[6] = tested on: Mus musculus; assay: Antinociceptive activity in Swiss mouse assessed as inhibition of capsaicin-induced increase of c-Fos expression in brain cortex at 100 mg/kg, po by immunohistochemistry analysis; format: functional, organism-based; design: dose 100 mg/kg; in short: as §3
[7] = tested on: Mus musculus; assay: Antinociceptive activity in Swiss mouse assessed as inhibition of capsaicin-induced spontaneous nociception at 300 ug/site, icv; format: functional
In short: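 Intracerebroventricular injection (300 μg/site in 5 μL) 10 min before capsaicin (1.6 μg in 20 μL) into the right hindpaw plantar surface of Swiss mice. Paw-licking time (s) measured over 5 min against saline controls. n = 8. Inhibition calculated as the mean of per-experiment values.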

[8] = tested on: Mus musculus; assay: Antinociceptive activity in Swiss mouse assessed as inhibition of glutamate-induced increase of COX2 expression in spinal cord and cortex brain section at 100 mg/kg, po
[9] = tested on: Mus musculus; assay: Antinociceptive activity in Swiss mouse assessed as inhibition of capsaicin-induced spontaneous nociception at 600 ug/site, administered as intrathecally; format: functional; in short: as §2
[10] = tested on: Mus musculus; assay: Antinociceptive activity in Swiss mouse assessed as inhibition of glutamate-induced biting behavior at 300 ug/site, administered intrathecally; format: functional
In short: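 Glutamate (30 μg in 5 μL) injected intrathecally into the subdural space at L5–L6, co-injected with compound (300 μg in 5 μL, it). Biting was scored, defined as a head movement toward the flanks or hind limbs ending in snout contact. Saline controls. Eight mice per group.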

[11] = tested on: Mus musculus; assay: Antinociceptive activity in Swiss mouse assessed as inhibition of capsaicin-induced spontaneous nociception at 100 mg/kg, po; format: functional
In short: (§4)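 Swiss mice (30 to 35 g) acclimatized in observation chambers, then dosed orally 30 min before intraplantar capsaicin (1.6 μg in 20 μL, right hindpaw). Time spent licking the injected paw scored over 5 min. Saline controls on the same schedule. n = 8 per group. Percent inhibition taken as the mean of individual experiments.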

[12] = tested on: Mus musculus; assay: Antinociceptive activity in Swiss mouse assessed as inhibition of capsaicin-induced spontaneous nociception at 200 ug/site, administered as intraplantarly; format: functional, organism-based
In short: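 Given 200 μg/paw intraplantar, co-injected with capsaicin (1.6 μg in 20 μL) into the right hindpaw of Swiss mice. Time spent licking the injected paw recorded over 5 min. Saline controls. Eight animals per group.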

[13] = tested on: Mus musculus; assay: Antinociceptive activity in Swiss mouse assessed as inhibition of capsaicin-induced increase of c-Fos expression in L3-L6 spinal segments at 100 mg/kg, po by immunohistochemistry analysis; format: functional, organism-based; design: dose 100 mg/kg; in short: as §3
[14] = tested on: Mus musculus; assay: Antinociceptive activity in Swiss mouse assessed as inhibition of capsaicin-induced spontaneous nociception at 50 mg/kg, po; format: functional; in short: as §4
[15] = tested on: Mus musculus; assay: Antinociceptive activity in Swiss mouse assessed as inhibition of glutamate-induced spontaneous nociception at 300 ug/site, administered as intrathecally; format: functional, organism-based
In short: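 Given intrathecally at 300 μg/site in 5 μL, 10 min before ipl glutamate (10 μmol per paw, in 20 μL) in Swiss mice. Paw-licking time recorded over 15 min. Saline controls. Eight animals per group.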

[16] = tested on: Mus musculus; assay: Antinociceptive activity in Swiss mouse assessed as inhibition of capsaicin-induced spontaneous nociception at 300 ug/site, administered as intrathecally; format: functional; in short: as §2
[17] = tested on: Mus musculus; assay: Antinociceptive activity in Swiss mouse assessed as inhibition of capsaicin-induced increase of COX2 expression in brain cortex at 100 mg/kg, po by Western blotting; format: functional, organism-based; design: dose 100 mg/kg
In short: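 Mice dosed 100 mg/kg po or given saline, then capsaicin 1.6 μg/paw ipl. Cortex homogenized in hypotonic HEPES buffer with protease inhibitors plus Nonidet P-40. 20 μg protein run on 10% SDS-PAGE. Blot probed 12 h with anti-COX-2 (1:250), then HRP secondary. Bands by chemiluminescence and densitometry, normalized to β-actin. Four animals per group.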

[18] = tested on: Mus musculus; assay: Antinociceptive activity in Swiss mouse assessed as inhibition of glutamate-induced spontaneous nociception at 100 mg/kg, po; format: functional
In short: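 Oral pretreatment 30 min before intraplantar glutamate (10 μmol/paw, 20 μL) into the right hindpaw. Mice observed individually for 15 min for time spent licking the injected paw. Saline controls. Eight animals per group. Percent inhibition taken as the mean of individual experiments.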

[19] = tested on: Mus musculus; assay: Antinociceptive activity in Swiss mouse assessed as inhibition of glutamate-induced spontaneous nociception at 200 ug/site, administered as intraplantarly; format: functional
In short: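 Compound co-injected intraplantarly (200 μg/paw) with glutamate (10 μmol/paw, 20 μL) into the right hindpaw of Swiss mice. Licking of the injected paw timed over 15 min. Saline controls. n = 8 per group.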

[20] = tested on: Mus musculus; assay: Antinociceptive activity in Swiss mouse assessed as inhibition of glutamate-induced spontaneous nociception at 300 ug/site, icv; format: functional, organism-based
In short: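 Dosed icv at 300 μg/site in 5 μL, 10 min before glutamate (10 μmol/paw, ipl). Licking of the injected paw timed for 15 min in Swiss mice, against saline controls. Eight animals per group.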

With `Oc1ccc(/C=C/c2cc(O)cc(O)c2)cc1` [RESVERATROL] the inhibition [1] was “inactive”, the “inhibition (INH)” value [2] was 33% and the inhibition [3] was “inactive”. For the same molecule, the inhibition [4] was “Active”, the inhibition [5] was “inactive” and the inhibition [6] was “inactive”. The “inhibition (INH)” value [7] was 87%, the inhibition [8] was “inactive” and the “inhibition (INH)” value [9] was 36%. For the same molecule, the “inhibition (INH)” value [10] was 74%, the inhibition in vivo at 100 mg/kg [11] was 36% and the inhibition [12] was “inactive”. The inhibition [13] was “Active”, the inhibition in vivo at 50 mg/kg [14] was 29% and the inhibition [15] was “inactive”. For the same molecule, the “inhibition (INH)” value [16] was 44%, the inhibition [17] was “Active” and the inhibition in vivo at 100 mg/kg [18] was 39%. For the same molecule, the “inhibition (INH)” value [19] was 33% and the inhibition [20] was “inactive”.
